A short description of data set [1]: melting temperature; fluorescence melt of hairpins on a sequencing array, two-state fit, raised by 9.35 °C to match UV melts. To be noted: sodium 0.088 M. The essentials: (§1)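 Folding enthalpy and melting temperature were estimated with bootstrapped two-state fits and combined across four replicates by inverse-variance weighting, with fitted temperatures raised by 9.35 °C to match UV melts. The data were Cy3 fluorescence of library hairpins, with annealed Cy3 and quencher oligos, on a sequenced MiSeq flow cell in 50 mM Na-HEPES pH 8.0, 25 mM NaCl, imaged in 2.5 °C steps up to 60 °C and normalised to pre-quench Cy3 and control constructs.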

The nature of data set [2]: folding enthalpy; higher = less favourable; fluorescence melt of hairpins on a sequencing array, two-state fit. As to conditions: sodium 0.088 M. The essentials:
as §1

In the case of GCGAATAATCGC ((((....)))), in data set [1], the Tm amounted to 46.2 °C. Further, the folding enthalpy in data set [2] is -14 kcal/mol.
For GATCGCTTGCGCGATC ((((((....)))))), the Tm in data set [1] amounted to 67.1 °C. In data set [2], the folding enthalpy is -30.3 kcal/mol.
For GATCATGAGGATGATC ((((((....)))))), in that order: 43.7 °C and -38.4 kcal/mol.
In the case of GCTGGCGAAAGCCATAGC ((((((....)))..))), in data set [1], the Tm was determined as 52.3 °C. Besides, the folding enthalpy in data set [2] was -16.2 kcal/mol.
Take GCGTGGCGAAAGCCCAGC ((..(((....)))..)): the Tm in data set [1] was 56.2 °C. In addition, in data set [2], the folding enthalpy was -18.3 kcal/mol.
Regarding GCCCCTGGAAACAGGGAC (.(((((....))))).), the Tm in data set [1] is 51.1 °C. The folding enthalpy in data set [2] is -13.9 kcal/mol.
For GATGTTGGAAACAACGTC ((.((((....)))).)), the Tm in data set [1] came out at 49 °C. Also, in data set [2], the folding enthalpy was -26.4 kcal/mol.
For GGTAACGAAAGTTCCACC ((((((....)))..))), in that order: 33.3 °C and -12.3 kcal/mol.
As for GTATACGGAAACGTGTAC (((.(((....))).))), the Tm in data set [1] stood at 46.3 °C. Moreover, in data set [2], the folding enthalpy was -35.3 kcal/mol.
In the case of GGTTCGAAAGAACC (((((....))))), the Tm in data set [1] turned out to be 64.8 °C. Further, the folding enthalpy in data set [2] is -28.2 kcal/mol.
On to GGCCATACGAAAGTAGCC (((..(((....)))))), for which the Tm in data set [1] was 38.7 °C. For the same sequence, in data set [2], the folding enthalpy was -20.6 kcal/mol.
With CTATGGAAACATAG (((((....))))), in data set [1], the Tm was 36.9 °C. For the same sequence, in data set [2], the folding enthalpy is -15.7 kcal/mol.
In the case of GATCTTGGAAACAGGATC ((((.((....)).)))), the Tm in data set [1] came to 39.1 °C. The folding enthalpy in data set [2] was -28.6 kcal/mol.
For GCAGAGCGAAAGCTACGC ((..(((....)))..)), the Tm in data set [1] amounted to 47.2 °C. For the same sequence, in data set [2], the folding enthalpy was -13.9 kcal/mol.
As for GCCACTGGAAACGGTGGC (((((.(....).))))), the Tm in data set [1] came to 58.6 °C. The folding enthalpy in data set [2] was -50.6 kcal/mol.
As to GATCCGGTGTCGGATC ((((((....)))))), the Tm in data set [1] came to 57.6 °C. Also, the folding enthalpy in data set [2] was -37.2 kcal/mol.
GTCTACGGAAACGTAGAC (((((((....))))))): the Tm in data set [1] was 61 °C. The folding enthalpy in data set [2] was -46.2 kcal/mol.
Take GTCCTAGGAAACCAGGAC (((((.(....).))))): the Tm in data set [1] turned out to be 45.3 °C. For the same sequence, the folding enthalpy in data set [2] is -28.6 kcal/mol.
The matching figures for GCGTGATCACGC ((((....)))): 59.1 °C and -35.6 kcal/mol.
Regarding GTCTCGCGAAAGCGCGAC (((.(((....))).))), the Tm in data set [1] was 53 °C. Besides, the folding enthalpy in data set [2] is -27.7 kcal/mol.
The matching figures for GCAGCGCGAAAGCGAGGC ((..(((....)))..)): 63.8 °C and -19.2 kcal/mol.
On to GGACACCGAAAGGTATCC (((.(((....))).))), for which, in data set [1], the Tm came out at 47.5 °C. Also, in data set [2], the folding enthalpy is -30.4 kcal/mol.
For GCTTTTGGAAACAGAAGC ((((.((....)).)))), in that order: 41.4 °C and -25.1 kcal/mol.
In the case of GATCCTTTCAAGGATC ((((((....)))))), the Tm in data set [1] is 57.7 °C. Further, the folding enthalpy in data set [2] is -33.3 kcal/mol.
Consider GAAAGCGAAAGCTATTC ((((((....))).))), for which the Tm in data set [1] turned out to be 30.4 °C. The folding enthalpy in data set [2] was -12 kcal/mol.
Take GATCTGGATCCAGATC ((((((....)))))): the Tm in data set [1] was 54.1 °C. Moreover, the folding enthalpy in data set [2] was -55.9 kcal/mol.
The matching figures for GTGCGCGAAAGCGTACAC ((((((....)))..))): 60.5 °C and -11.9 kcal/mol.
On to GCAAAGCGAAAGCTAAGC ((..(((....)))..)), for which the Tm in data set [1] stood at 40.3 °C. The folding enthalpy in data set [2] was -12.6 kcal/mol.
For GCGTGGCGAAAGCCGTGC ((..(((....)))..)), in that order: 57.4 °C and -19.2 kcal/mol.
On to GATGACGCGAAAGCGATC (((..(((....)))))), for which the Tm in data set [1] came out at 35 °C. For the same sequence, in data set [2], the folding enthalpy was -8.64 kcal/mol.
Consider GGTCTCGGAAACGGGACC ((((.((....)).)))), for which the Tm in data set [1] turned out to be 57.5 °C. Also, the folding enthalpy in data set [2] was -44 kcal/mol.
As to GATCTGGTTGCAGATC ((((((....)))))), the Tm in data set [1] amounted to 51.1 °C. The folding enthalpy in data set [2] is -42.9 kcal/mol.
As for GGTCACGAAAGTGGAACC ((((((....)))..))), the Tm in data set [1] came out at 40.5 °C. The folding enthalpy in data set [2] is -18.3 kcal/mol.
For GCTGAGCGAAAGCGTAGC (((..((....))..))), in that order: 62 °C and -21.8 kcal/mol.
Regarding GTCATCGAAAGATCTGAC ((((((....)))..))), in data set [1], the Tm came to 23.8 °C. Also, the folding enthalpy in data set [2] is -10.9 kcal/mol.
Turning to GATCTCTGCCGAGATC ((((((....)))))), the Tm in data set [1] was found to be 51.3 °C. The folding enthalpy in data set [2] was -37.9 kcal/mol.
In the case of GTACGCGGAAACGCGCAC ((.((((....)))).)), the Tm in data set [1] turned out to be 52.9 °C. Further, the folding enthalpy in data set [2] is -14 kcal/mol.

(Values after the array DNA melting data of Ke et al. (doi:10.1101/2024.01.08.574731).)
